For 13 compounds, IC50, MIC and MCC results are on record in ChEMBL document CHEMBL1134545, “Design, synthesis, DNA binding, and biological evaluation of water-soluble hybrid molecules containing two pyrazole analogues of the alkylating cyclopropylpyrroloindole (CPI) subunit of the antitumor agent CC-1065 and polypyrrole minor groove binders” (J Med Chem, 2001).

Values after ≈ are worked out from the molar mass of the structure shown.

The test system of assay [1] is L1210. As to the kind of experiment: In vitro antitumor activity against Murine leukemia (L1210) cell lines. To be noted: Mus musculus. The format is functional, cell-based. An outline of the steps: (§1)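 Cells seeded at 250 000-300 000 cells/mL and exposed to a range of compound concentrations. Incubation for 2-3 days at 37 °C, followed by Coulter counter cell counts. IC50 is the concentration that lowers cell number by 50%. Reported as mean ± SE from dose-response curves of at least three independent experiments.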

The subject of another assay is Daudi. As to the kind of experiment: In vitro antitumor activity against Human B-lymphoblast (Daudi) cell lines. The format is functional, cell-based. An outline of the steps: as §1
The next assay has as its system MOLT-4. Kind of assay: In vitro antitumor activity against Human T-lymphoblast (Molt/4) cell lines. The format is functional, cell-based. An outline of the steps:
as §1

A further assay has as its system CCRF-CEM. Kind of assay: In vitro antitumor activity against Human T-lymphoblast (CEM) cell lines. The format is functional, cell-based. An outline of the steps: as §1
For another assay, the system named is FM3A. Kind of assay: In vitro antitumor activity against Murine mammary carcinoma (FM3A) cell lines. As to conditions: Mus musculus. The format is functional, cell-based. An outline of the steps: as §1
Assay [2] relates to E6SM. Kind of assay: Antiviral activity against […] in E6SM cell cultures. The format is functional. As to conditions: Homo sapiens. An outline of the steps: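 E6SM cells grown in MEM with 10% inactivated FCS, 2 mM L-glutamine and 0.3% NaHCO3, infected, then treated with varying compound concentrations. MIC is the concentration reducing virus-induced cytopathogenicity by 50%, recorded once CPE reached completion in untreated infected controls.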

Assay [3] deals with E6SM. As to the kind of experiment: Antiviral activity against Vaccinia virus in E6SM cell cultures. The format is functional. To be noted: Homo sapiens. An outline of the steps: (§2)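 Confluent E6SM cells, grown in MEM with 10% inactivated FCS, 2 mM L-glutamine and 0.3% NaHCO3, inoculated with 100 CCID50 per well. After 1 or 2 h, residual virus removed. Cells then incubated in MEM with 2% FCS and varying compound concentrations for 3 days. MIC is the concentration reducing virus-induced cytopathicity by 50% versus untreated control, read when control CPE complete.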

The subject of assay [4] is E6SM. As to the kind of experiment: Antiviral activity against herpes simplex virus-2 G (HSV-2) in E6SM cell cultures. The format is functional. To be noted: Homo sapiens. An outline of the steps: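 Confluent E6SM cells (MEM, 10% inactivated FCS) were infected with HSV-2 strain G at 100 CCID50 per well. After 1 or 2 h, residual virus was removed and the cells were incubated in MEM with 2% FCS and varying compound concentrations. MIC is the concentration reducing cytopathicity by 50%, recorded when control infected cultures reached full CPE (3 days).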

Assay [5] deals with E6SM. Kind of assay: Minimum cytotoxic concentration required to cause a microscopically detectable alteration of normal cell morphology. The format is functional. As to conditions: Homo sapiens. An outline of the steps:
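E6SM cell cultures exposed to compound for the same duration as the antiviral assays. Cells examined under a microscope. MCC is the lowest concentration causing detectable alteration of normal cell morphology.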

In assay [6] the test system is E6SM. As to the kind of experiment: Antiviral activity against herpes simplex virus-1 TK-KOS ACV (HSV-1) in E6SM cell cultures. The format is functional. To be noted: Homo sapiens. An outline of the steps:
as §2

In assay [7] the test system is E6SM. Kind of assay: Antiviral activity against herpes simplex virus-1 TK-VMW 1837 (HSV-1) in E6SM cell cultures. To be noted: Homo sapiens. The format is functional. An outline of the steps:
as §2

Assay [8] deals with E6SM. As to the kind of experiment: Antiviral activity against herpes simplex virus-1 KOS (HSV-1) in E6SM cell cultures. The format is functional. As to conditions: Homo sapiens. An outline of the steps: as §2
The test system of assay [9] is L1210. Kind of assay: Cytotoxicity against L1210 leukemia cells. The format is functional, cell-based. To be noted: Mus musculus. An outline of the steps: as §1

Consider `Cc1n[nH]c2c(O)cc3c(c12)C(CCl)CN3C(=O)c1cc(C(=O)Nc2cc(C(=O)NCCC(=N)N)n(C)c2)n(C)n1` (stereo not given), for which the IC50 was 58 nM with L1210 [1]; 150 nM with Daudi; 340 nM with MOLT-4; 230 nM in the assay on CCRF-CEM; 1600 nM in the assay on FM3A.

In the case of `Cn1cc(NC(=O)c2cc(NC(=O)c3cc(C(=O)N4CC(CCl)c5c4cc(O)c4c5cnn4Cc4ccccc4)nn3C)cn2C)cc1C(=O)NCCC(=N)N` (stereo not given), the IC50 worked out at 600 nM with L1210 [1]; 38 nM in the assay on Daudi; 160 nM in the assay on MOLT-4; 210 nM with CCRF-CEM; 5600 nM in the assay with FM3A.

Take `Cc1n[nH]c2c(O)cc3c(c12)C(CCl)CN3C(=O)c1cc(C(=O)Nc2cc(C(=O)Nc3cc(C(=O)NCCC(=N)N)n(C)c3)n(C)c2)n(C)n1` (stereo not given): the IC50 in the assay with L1210 [1] came to 19 nM; with Daudi it was 22 nM; with MOLT-4 it was 45 nM; with CCRF-CEM, 39 nM; with FM3A, 190 nM.

For `Cn1cc(NC(=O)c2cc(C(=O)N3CC(CCl)c4c3cc(O)c3c4cnn3Cc3ccccc3)nn2C)cc1C(=O)NCCC(=N)N` (stereo not given), the IC50 with L1210 [1] was found to be 240 nM; with Daudi, 11 nM; in the assay on MOLT-4 it was 130 nM; in the assay on CCRF-CEM, 70 nM; in the assay with FM3A, 4000 nM.

Take `Cn1cc(NC(=O)c2cc(NC(=O)c3cc(NC(=O)c4cc(C(=O)N5CC(CCl)c6c5cc(O)c5c6cnn5Cc5ccccc5)nn4C)cn3C)cn2C)cc1C(=O)NCCC(=N)N` (stereo not given): the IC50 amounted to 400 nM in the assay with L1210 [1]; 100 nM in the assay on Daudi; 310 nM in the assay with MOLT-4; 400 nM in the assay on CCRF-CEM; 19300 nM with FM3A.

Consider `Cc1n[nH]c2c(O)cc3c(c12)C(CCl)CN3C(=O)c1cc(C(=O)Nc2cc(C(=O)Nc3cc(C(=O)Nc4cc(C(=O)NCCC(=N)N)n(C)c4)n(C)c3)n(C)c2)n(C)n1.Cl` (stereo not given), for which the IC50 with L1210 [1] was 7.4 nM; in the assay with Daudi it was 8.8 nM; with MOLT-4 it was 17 nM; in the assay with CCRF-CEM it was 71 nM; in the assay with FM3A, 31 nM. Moreover, the MIC is greater than 0.16 µg/mL against E6SM [2]; 0.019 µg/mL in the assay with E6SM [3]; 0.16 µg/mL against E6SM [4]; greater than 0.16 µg/mL against E6SM [6]; greater than 0.16 µg/mL against E6SM [7]; greater than 0.16 µg/mL against E6SM [8]. Also, the MCC in the assay with E6SM [5] was 0.8 µg/mL.

On to `Cc1n[nH]c2c(O)cc3c(c12)C(CCl)CN3C(=O)OC(C)(C)C` (stereo not given), for which the IC50 worked out at 520 nM with L1210 [1]; 680 nM with Daudi; 1740 nM in the assay with MOLT-4; 1260 nM with CCRF-CEM; 1400 nM with FM3A. Further, the MIC against E6SM [2], with E6SM [4], in the assay with E6SM [6], in the assay with E6SM [7] and with E6SM [8] was greater than 1.6 µg/mL throughout. Also, the MCC with E6SM [5] is 8 µg/mL.

Regarding `CC(C)(C)OC(=O)N1CC(CCl)c2c1cc(O)c1c2cnn1Cc1ccccc1` (stereo not given), the IC50 with L1210 [1] is 2710 nM; in the assay with Daudi, 7520 nM; in the assay with MOLT-4, 8550 nM; in the assay with CCRF-CEM it was 6720 nM; with FM3A, 18300 nM.

`Cc1nn(Cc2ccccc2)c2c1C13CC1CN(C(=O)OC(C)(C)C)C3=CC2=O` (racemic): the IC50 with L1210 [9] was found to be 3060 nM.

For the compound `Nc1nc2c(ncn2COCCO)c(=O)[nH]1` [ACYCLOVIR], the MIC was greater than 400 µg/mL in the assay with E6SM [2]; 0.077 µg/mL (≈ 0.342 µM) against E6SM [4]; 48 µg/mL (≈ 213 µM) with E6SM [6]; 0.384 µg/mL (≈ 1.71 µM) with E6SM [7]; 0.077 µg/mL (≈ 0.342 µM) against E6SM [8]. In addition, the MCC in the assay on E6SM [5] is greater than 400 µg/mL.

On to `O=c1[nH]c(=O)n([C@H]2C[C@H](O)[C@@H](CO)O2)cc1/C=C/Br` [BRIVUDINE], for which the MIC in the assay on E6SM [2] was greater than 400 µg/mL; in the assay with E6SM [3], 0.077 µg/mL (≈ 0.231 µM); against E6SM [4], 240 µg/mL (≈ 720 µM); against E6SM [6] it was 240 µg/mL (≈ 720 µM); against E6SM [7], 0.128 µg/mL (≈ 0.384 µM); with E6SM [8], 0.015 µg/mL (≈ 0.045 µM). In the assay with E6SM [5], this compound displayed an MCC greater than 400 µg/mL.

Consider `Nc1nc2c(ncn2COC(CO)CO)c(=O)[nH]1` [GANCICLOVIR], for which the MIC was greater than 100 µg/mL in the assay on E6SM [2]; 0.004 µg/mL (≈ 0.0157 µM) in the assay with E6SM [4]; 1.92 µg/mL (≈ 7.52 µM) in the assay with E6SM [6]; 0.019 µg/mL (≈ 0.0744 µM) in the assay with E6SM [7]; 0.004 µg/mL (≈ 0.0157 µM) against E6SM [8]. The MCC in the assay with E6SM [5] is greater than 100 µg/mL.

`NC(=O)c1ncn([C@@H]2O[C@H](CO)[C@@H](O)[C@H]2O)n1` [RIBAVIRIN]: the MIC came to 48 µg/mL (≈ 197 µM) in the assay with E6SM [2]; 16 µg/mL (≈ 65.5 µM) against E6SM [3]; 48 µg/mL (≈ 197 µM) in the assay with E6SM [4]; 240 µg/mL (≈ 983 µM) in the assay with E6SM [6]; 240 µg/mL (≈ 983 µM) in the assay with E6SM [7]; 240 µg/mL (≈ 983 µM) against E6SM [8]. The MCC with E6SM [5] was greater than 400 µg/mL.

In general, IC50 refers to the concentration at which inhibition is half-maximal. A low value points to inhibition by little substance.
